Screening results (PubChem)
Only a selection was taken, and hits are over-represented in it overall.
A1 apoptosis 2 – compounds inhibiting A1, read as caspase activation; MEF A1-2A-BIM cells, caspase-Glo luminescence, 3 h; percent of clofoctol response, DMSO zero; caspase activation, % (no concentration beside the values); 24,000 tested, under 10 active; AID 2465; in the data active = caspase activation above about 5.9%; inconclusive = no clear call, values can overlap the other calls; inactive = below about 2.2%
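system = A1-2A-BIM-expressing MEF cells | quantity = 2500 MEF cells/well | dosing = 50 nL compound per well, pinned | schedule = overnight cell settling, then 3 h compound exposure, 37 °C | signal = luminescence from DEVD-luciferin Caspase-Glo reagent, 1:1 in 50 mM HEPES, 1 h RT | read-out = Caspase-3/7 activation, seen as rise in luminescence signal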
T cruzi HTS – inhibitors of intracellular Trypanosoma cruzi; intracellular Trypanosoma cruzi in host cells, plate reader; activity score (inhibition), % at 5.01 µM; actives 4.9% (n = 22,000); AID 651903; in the data active = activity score above about 55%; inconclusive = no clear call, values can overlap the other calls;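 also: parasites and compound incubated about four days before reading; 0% = median of neutral control wells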
INS-1E rescue – preserves ATP levels in cytokine-treated INS-1E cells | INS-1E cytokine-induced death, ATP luminescence, 48 h; normalised: neutral wells 0, positive control 100 | protection from cytokine-induced ATP loss, % at 10 µM | actives 0.1% (n = 20,000) | AID 488910;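 active = mean replicate protection from cytokine-induced ATP loss at least 50% and at least 75% of replicates each reaching 50%; inconclusive = meets only one of the two criteria, mean or replicate share; inactive = fails both the mean and replicate share criteria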
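Assay system – rat INS-1E insulinoma cell line · Quantity – 8000 cells per well · Buffer or medium – RPMI without phenol red, 5% FBS · Schedule – 48 h co-treatment, 10 min post-lysis read · Technique – luminescent ATP assay (CellTiter-Glo)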
Active calls of the source: *; ? = inconclusive; . = no result given.

SMILES | A1 apoptosis 2 | T cruzi HTS | INS-1E rescue
CN1C(=O)N[C@@H]2c3ccccc3O[C@@]1(CO)[C@@H]2COC(=O)c1ccccc1 | 1 | . | .
C[C@H](CO)N1C[C@H](C)[C@@H](CN(C)S(=O)(=O)c2ccc(Cl)cc2)Oc2c(NC(=O)c3nc4ccccc4s3)cccc2C1=O | -1 | 66* | -6
O=C(N/N=C/c1ccc2ccccc2n1)c1ccccc1O | . | -1 | -15
C[C@H]1CN([C@@H](C)CO)C(=O)Cc2cc(NC(=O)Nc3ccc(C(F)(F)F)cc3)ccc2O[C@@H]1CN(C)CC1CC1 | 1 | -30 | 4
C[C@H](CO)N1C[C@H](C)[C@@H](CN(C)CC2CC2)Oc2c(NS(=O)(=O)c3cccs3)cccc2C1=O | 0 | -3 | 4
O=C(CCCCCC(=O)N/N=C/c1ccc([N+](=O)[O-])s1)NO | . | 64* | 20
C[C@H]1CN([C@@H](C)CO)C(=O)c2cccc(NC(=O)c3ccncc3)c2O[C@H]1CN(C)C(=O)Nc1ccccc1 | 0 | 79* | 4
CCCCN(CCCC)c1ccc(/C=N/NC(=O)CCCCCCC(=O)OC)cc1 | -1 | 58* | -6
CC(C)(C)OC(=O)Nc1cccc(/C=N/NC(=O)CCCCC(=O)NO)c1 | . | 5 | 21
C[C@@H]1CN([C@H](C)CO)C(=O)Cc2cc(NC(=O)Nc3ccc4c(c3)OCO4)ccc2O[C@H]1CN(C)Cc1ccc(C(=O)Nc2ccccc2N)cc1 | -1 | . | .
COc1ccc(S(=O)(=O)Nc2ccc3c(c2)CC(=O)N([C@H](C)CO)C[C@H](C)[C@H](CN(C)Cc2ccccc2)O3)cc1 | . | 6 | 1
C[C@@H]1CN([C@@H](C)CO)C(=O)c2cc(NC(=O)Nc3cccc4ccccc34)ccc2O[C@H]1CN(C)Cc1ccccc1 | . | ? | -15
C[C@H](CO)N1C[C@H](C)[C@@H](CN(C)S(=O)(=O)c2ccc(Cl)cc2)Oc2ccc(NS(=O)(=O)c3ccc(Cl)cc3)cc2C1=O | -1 | 39 | -5
C[C@H](CO)N1C[C@H](C)[C@@H](CN(C)C(=O)Nc2ccc(C(F)(F)F)cc2)Oc2c(NC(=O)c3nc4ccccc4s3)cccc2C1=O | -1 | 58* | -11
C[C@H](CO)N1C[C@H](C)[C@H](CN(C)S(=O)(=O)c2ccccc2)Oc2ccc(NS(C)(=O)=O)cc2CC1=O | . | -4 | 3
COc1ccc(S(=O)(=O)N(C)C[C@@H]2Oc3ccc(NS(=O)(=O)c4ccc(Cl)cc4)cc3CC(=O)N([C@@H](C)CO)C[C@@H]2C)cc1 | 1 | -38 | 3
COc1cc(Br)cc(/C=N/NC(=O)c2cccc(C(=O)NO)c2)c1O | -3 | -25 | 8
C[C@@H]1CN([C@H](C)CO)C(=O)c2cccc(NC(=O)Nc3ccc(C(F)(F)F)cc3)c2O[C@@H]1CN(C)CC1CC1 | 0 | -39 | -9
C[C@@H]1CN([C@@H](C)CO)C(=O)c2cc(NS(=O)(=O)c3ccccc3)ccc2O[C@@H]1CN(C)Cc1ccc(C(F)(F)F)cc1 | . | 5 | -7
Cc1cc(C(=O)Nc2cccc3c2O[C@@H](CN(C)Cc2ccc(-c4ccccc4)cc2)[C@@H](C)CN([C@H](C)CO)C3=O)n(C)n1 | -1 | 64* | -20
C[C@@H]1CN([C@H](C)CO)C(=O)Cc2cc(NC(=O)Nc3ccccc3)ccc2O[C@@H]1CN(C)Cc1ccc(Oc2ccccc2)cc1 | 2 | 72* | -69
COC(=O)CCCCCCC(=O)N/N=C/c1ccc(OC)cc1O | 0 | -19 | 18
C[C@H](CO)N1C[C@H](C)[C@H](CN(C)S(=O)(=O)c2ccc(F)cc2)Oc2ncc(C#Cc3ccc(C(F)(F)F)cc3)cc2C1=O | -1 | 85* | .
C=CC[C@@]1(C(=O)N(C)C)N=C(c2ccc(OCCCO)cc2)O[C@@H]1c1ccccc1 | 0 | . | .
C[C@H](CO)N1C[C@H](C)[C@H](CN(C)Cc2ccc(C(F)(F)F)cc2)Oc2ccc(NC(=O)Cc3cn(C)c4ccccc34)cc2C1=O | -1 | 34 | .
SMILES | A1 apoptosis 2 | T cruzi HTS | INS-1E rescue
O=C(O)CCCCCC(=O)N/N=C/c1ccccc1Cl | 1 | -1 | 3
C[C@@H]1CN([C@@H](C)CO)C(=O)Cc2cc(NC(=O)Nc3ccc4c(c3)OCO4)ccc2O[C@@H]1CN(C)Cc1ccc(C(=O)Nc2ccccc2N)cc1 | 0 | 67* | -15
COc1ccc(S(=O)(=O)N(C)C[C@H]2Oc3ccc(NC(=O)Nc4ccc(C(F)(F)F)cc4)cc3CC(=O)N([C@H](C)CO)C[C@H]2C)cc1 | 0 | 65* | 3
C[C@H](CO)N1C[C@H](C)[C@H](CN(C)CC2CCCCC2)Oc2c(NC(=O)c3nc4ccccc4s3)cccc2C1=O | -1 | 66* | -31
CC1=C(C/C=N/NC(=O)c2ccc(C(=O)NO)cc2)C(C)(C)CCC1 | 1 | . | .
CN(CCO)c1ccc(/C=N/NC(=O)CCCCCCC(=O)NO)cc1 | 2 | . | .
Cc1noc(C)c1S(=O)(=O)Nc1ccc2c(c1)C(=O)N([C@@H](C)CO)C[C@H](C)[C@@H](CN(C)Cc1ccc(C(=O)Nc3ccccc3N)cc1)O2 | -1 | 43 | -14
C[C@H](CO)N1C[C@H](C)[C@H](CN(C)Cc2ccc3c(c2)OCO3)Oc2ncc(-c3cccc(F)c3)cc2C1=O | 0 | 25 | -21
COc1ccc(S(=O)(=O)Nc2ccc3c(c2)CC(=O)N([C@@H](C)CO)C[C@@H](C)[C@@H](CN(C)Cc2ccc4c(c2)OCO4)O3)cc1 | 0 | 4 | -4
O=C(N/N=C/c1cc2ccccc2n1S(=O)(=O)c1ccccc1)c1ccccn1 | -1 | 31 | -8
C[C@@H]1CN([C@@H](C)CO)C(=O)c2cc(NC(=O)Nc3ccc(C(F)(F)F)cc3)ccc2O[C@@H]1CN(C)CC1CCCCC1 | 1 | 70* | -60
C[C@@H]1CN([C@@H](C)CO)C(=O)c2cccc(NC(=O)Nc3ccc(C(F)(F)F)cc3)c2O[C@H]1CN(C)C(=O)Nc1cccc2ccccc12 | 2 | 38 | -30
C[C@@H]1CCCCO[C@H](CN(C)S(=O)(=O)c2ccc(Cl)cc2)[C@@H](C)CN([C@H](C)CO)C(=O)c2cc(NC(=O)Nc3ccc(C(F)(F)F)cc3)ccc2O1 | 1 | 71* | -53
C[C@H]1CN([C@@H](C)CO)C(=O)c2cccc(NC(=O)c3nc4ccccc4s3)c2O[C@@H]1CN(C)Cc1ccccc1 | . | 51 | -34
C[C@H](CO)N1C[C@H](C)[C@H](CN(C)Cc2ccc(C(=O)O)cc2)Oc2c(NC(=O)Nc3ccc(C(F)(F)F)cc3)cccc2C1=O | -1 | -11 | -8
Cc1ccc(S(=O)(=O)Nc2ccc3c(c2)CC(=O)N([C@H](C)CO)C[C@@H](C)[C@@H](CN(C)Cc2ccc(Oc4ccccc4)cc2)O3)cc1 | . | 65* | -22
NC(=O)COc1ccccc1/C=N/NC(=O)c1ccccc1O | -1 | -34 | -4
CCN(CC)c1ccc(/C=N/NC(=O)c2ccccn2)c(O)c1 | -10 | . | .
